Hits are enriched below; roughly 0.83% of the tested compounds scored in any of these assays.
V1aR counter – activates human V1a receptor in oxytocin agonist counter-screen; P37288; CHO-V1R cells, Fluo-8 calcium fluorescence, agonist mode; 0% DMSO, 100% 3 nM vasopressin; activation, % at 3 µM; 0.25% of 320,000 active;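 active = activation above the mean activation of all tested compounds plus 3 SD, per screening run, cut at about 20% in these data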;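 note: signal is peak over basal fluorescence ratio across a 100 second FLIPR read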
Target sequence (P37288 whole entry, looked up): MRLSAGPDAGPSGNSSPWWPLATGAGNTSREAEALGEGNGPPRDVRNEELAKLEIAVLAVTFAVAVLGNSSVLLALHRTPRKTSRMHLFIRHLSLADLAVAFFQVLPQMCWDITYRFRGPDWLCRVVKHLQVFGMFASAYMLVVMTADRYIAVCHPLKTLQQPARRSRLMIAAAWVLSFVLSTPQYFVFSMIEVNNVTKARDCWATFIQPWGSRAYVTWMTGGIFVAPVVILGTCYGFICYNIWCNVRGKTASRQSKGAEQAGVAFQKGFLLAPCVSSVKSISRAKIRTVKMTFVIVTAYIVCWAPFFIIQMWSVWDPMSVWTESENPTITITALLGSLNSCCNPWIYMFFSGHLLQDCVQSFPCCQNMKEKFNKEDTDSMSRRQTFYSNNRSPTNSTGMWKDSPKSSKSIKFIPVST
CRFR2-BP ag – agonists of human CRF-binding protein/CRF-R2 receptor complex; 0.46% of 350,000 active; AID 588473; HEK293 CRF-R2/CRF-BP, calcium dye fluorescence (FLIPR); percent of saturating CRF peptide response; activation, % at 13.2 µM;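 active = activation of at least 50%, plus an integration ratio under a set limit after plate pattern correction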;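 note: plate controls were neutral control wells without compound for no effect and CRF at EC100 for full effect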
TRPML3 agonist – human mucolipin-3 channel agonism. Q8TDD5. HEK293 TRPML3-YFP, Fluo-8 calcium fluorescence; 100% = the carbachol control signal. activation, % at 3 µM. 0.29% of 220,000 active;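 active = activation above its plate's cutoff, the mean activation of the plate's test wells plus 3 SD, cut at about 12% in these data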;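 note: 0% = DMSO only wells and 100% = carbachol wells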
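Test system: TRPML3-YFP stable HEK293 cells. Doses: single point at 3 µM. Incubation: dye loading 1 h 37 °C then 30 min ambient, 125 s read. Signal: Fluo-8 calcium dye fluorescence, ex 470-495, em 515-575 nm. Measure: percent activation from peak-to-basal fluorescence ratio, scaled between DMSO and carbachol.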
OXTR potentiator – potentiates the human oxytocin receptor response; P30559; CHO-OTR cells, Fluo-8 calcium fluorescence, potentiator mode; 0% = oxytocin EC15, 100% = EC100; activation, % at 3 µM; 0.061% of 320,000 active;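 active = activation above that plate's cutoff, the mean activation of tested compounds plus 3 SD, cut at about 6.6% in these data, passing the limit was not always enough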;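 note: 100% uses oxytocin at 75 nM as the full agonist control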
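Dosing: Single dose, 3.0 µM nominal final compound concentration | Material: Human OTR in CHO cells | Technique: Kinetic Fluo-8 calcium fluorescence | Benchmarks: EC15 oxytocin alone as 0%, 75 nM oxytocin as 100% | Probe or stimulus: Oxytocin at about EC15, sub-maximal agonist stimulus | Incubation: Compound 6 min at room temperature before oxytocin, 100 s read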
OXTR ag – agonists of human oxytocin receptor; P30559; CHO-OTR cells, Fluo-8 calcium fluorescence; normalized: DMSO 0%, oxytocin 100%; activation, % at 3 µM; 0.32% of 320,000 active; AID 2435;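 active = activation above the mean of all tested compounds plus 3 SD, cutoff set per screening run, cut at about 20% in these data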;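 note: peak over basal fluorescence ratio from a 100 s FLIPR kinetic read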
zfTRPN1 agonist – agonists of zebrafish TRPN1 channel; HEK293 zebrafish TRPN1-YFP, Fluo-8 calcium fluorescence; 100% = response to 87 µM carbachol; activation, % at 3 µM; 0.18% of 220,000 active; AID 1424;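 active = activation above its plate's cutoff, the mean activation of test wells on that plate plus 3 SD, cut at about 19% in these data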;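 note: 0% = DMSO alone and 100% = 87 µM carbachol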
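Material: zebrafish TRPN1-YFP in HEK293 cells. Doses: one dose of 3 µM, 0.3% DMSO. Incubation: dye 1 h 37 °C plus 30 min RT. Measured by: intracellular calcium fluorescence with Fluo-8.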
An asterisk follows results filed as active; . = no result shown.

SMILES | V1aR counter | CRFR2-BP ag | TRPML3 agonist | OXTR potentiator | OXTR ag | zfTRPN1 agonist
N#CC1(Nc2ccc(S(N)(=O)=O)cc2)CCCC1 | . | -6 | . | . | . | .
COc1ccccc1NS(=O)(=O)c1ccc(C(=O)N2CCCC(C(F)(F)F)C2)cc1 (configuration not stated) | 6 | 11 | . | -12 | 5 | .
COC(=O)NNC(=O)C12CC3CC(CC(C3)C1)C2 | 0 | 2 | 1 | -9 | 0 | 0
Nc1cccc(N2C(=O)c3cccc4c(N)ccc(c34)C2=O)c1 | 47* | 162* | . | -12 | 28* | .
Cc1cc(S(=O)(=O)NCc2ccccc2)ccc1OCC(=O)NCC1CCCO1 (configuration not stated) | 0 | 241* | 0 | -3 | 1 | 0
O=C(Nc1ccc(Br)cc1Cl)c1ccc2c(=O)n3c(nc2c1)CCC3 | 5 | 101* | . | -8 | 1 | .
CC1(c2ccc(Cl)cc2)NC(=O)N(CC(=O)N2CCc3ccccc32)C1=O (configuration not stated) | 28* | 82* | . | -13 | 40* | .
CSC1=NC2(CC(c3ccccc3)Oc3cc(O)ccc32)CC(C)(C)N1 (configuration not stated) | 42* | 0 | 1 | -21 | 21* | 4
CCNc1c2c3c(cccc3n(C)c1=O)C(=O)c1ccccc1-2 | 181* | 179* | 88* | -35 | 140* | 195*
N#C/C(=N/Nc1ccc(OC(F)(F)F)cc1)C(N)=S | 11 | 41 | 15* | -16 | 17 | 23*
COc1ccc(NC(=O)CSCC(=O)Nc2cccc3ncccc23)cc1 | 0 | 4 | . | -13 | 0 | .
Cn1c(=O)c(NCCc2ccccc2)c2c3c(cccc31)C(=O)c1ccccc1-2 | 279* | 273 | 83* | -17 | 213* | 126*
CCCCN1/C(=C/c2ccc3ccccc3[n+]2CC)Sc2ccccc21 | . | 128* | 21* | . | . | 52*
Nc1ccc2c3c(cccc13)C(=O)N(c1ccccc1)C2=O | . | 235* | 111* | . | . | 125*
CC[n+]1c(/C=C/C=C/N(C(C)=O)c2ccccc2)sc2ccccc21 | -1 | 157* | 0 | 3 | 0 | 0
COc1ccc(S(=O)(=O)N2CCCCCC2)cc1C(=O)N(C)Cc1ccc(Cl)cc1Cl | -2 | 104* | . | -15 | -2 | .
O=C(Nc1ccccc1C(=O)Nc1nnc(C(F)(F)F)s1)c1ccccc1 | 13 | 60* | 4 | -21 | 16 | 6
O=C(Nc1ccc(C(=O)O)cc1)Nc1ccc([N+](=O)[O-])cc1 | 0 | 0 | . | 6 | 1 | .
CCOC(=O)N1CCN(CC(O)c2ccc3cc[nH]c3c2)CC1 (configuration not stated) | 1 | 58* | 0 | -2 | 1 | 0
COc1cc(/C=C(\C#N)c2nc3ccccc3n2C)cc(OC)c1O | 29* | 52* | 17* | -5 | 26* | 37*
CCCCn1c(=NC(=O)c2cccnc2)c(C#N)cc2c(=O)n3cccc(C)c3nc21 | 0 | 89* | 0 | -7 | -2 | -1
COCCN1Cc2cccc(C(=O)Nc3cc(OC)ccc3OC)c2C1=O | -1 | 61* | 0 | -9 | 3 | 0
Cn1c(=O)c(NCCO)c2c3c(cccc31)C(=O)c1ccccc1-2 | 569* | 865 | 282* | -22 | 522* | 454*
OCCNc1c2ccccc2nc2c(F)c(F)c(F)c(F)c12 | 1 | 69* | 1 | -1 | 0 | 2
Cc1cc(NC(=O)CN2C(=O)NC(C)(c3ccc(OC(F)F)cc3)C2=O)no1 (configuration not stated) | 14 | 78* | 7 | -24 | 14 | 15
CC(C)[C@H](NS(=O)(=O)c1ccc2c(c1)OCCO2)C(=O)OCC(=O)Nc1ccccc1Cl | 3 | -2 | 1 | -6 | 0 | -1
